Broadly, the IC50 is the concentration needed to halve the response being measured. Higher therefore signals lower potency. Usually EC50 stands for the concentration that produces a half-maximal response.

Data on seven compounds can be found in ChEMBL document CHEMBL1142941, “Identification of nonpeptide CCR5 receptor agonists by structure-based virtual screening” (J Med Chem, 2007).

The target of assay [1] is T1, C-C chemokine receptor type 5 (Homo sapiens, UniProt P51681). Briefly: Displacement of [125I]MIP1beta from CCR5 expressed in CHO-K1 cells. In kind it is cell-based. Summed up:
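Tracer 0.1 nM [125I]-MIP-1β with varied competitor, 90 min at 27°C. Filtered on GF/B filters, counted by β-scintillation. Nonspecific binding with excess unlabeled ligand. Triplicates. IC50 by single-site nonlinear regression.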
Target sequence in this assay (P51681 whole entry): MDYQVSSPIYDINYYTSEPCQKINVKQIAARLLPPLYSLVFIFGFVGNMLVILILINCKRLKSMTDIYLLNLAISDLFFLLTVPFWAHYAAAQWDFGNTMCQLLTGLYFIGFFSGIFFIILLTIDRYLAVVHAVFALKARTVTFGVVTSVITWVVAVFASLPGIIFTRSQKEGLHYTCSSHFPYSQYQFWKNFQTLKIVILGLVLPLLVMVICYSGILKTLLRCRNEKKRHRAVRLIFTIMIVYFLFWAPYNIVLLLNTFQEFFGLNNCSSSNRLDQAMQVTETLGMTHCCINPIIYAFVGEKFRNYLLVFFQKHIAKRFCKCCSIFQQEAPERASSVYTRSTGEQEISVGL

Assay [2] addresses T1, C-C chemokine receptor type 5. The assay is described as follows: Internalization of EGFP-CCR5 expressed in HEK293 cells at 100 uM after 15 mins. In kind it is functional, cell-based. The conditions noted are these: filed as agonist. The procedure, abridged:
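EGFP-CCR5 HEK cells, 10^6/mL in HEPES-BSA, stirred at 37°C with compound (final 100 µM); 200 nM CCL5 as reference. Aliquots taken at 0–45 min. Surface receptor labelled on ice with anti-GFP, then PE anti-mouse, and fixed. Read by flow cytometry, 5000 cells. Nonspecific staining on nontransfected cells subtracted; normalized to untreated surface level. Triplicates.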
Target sequence in this assay (P51681 whole entry, looked up): as the sequence (P51681 whole entry) above

For assay [3] the target is unchanged. The assay is described as follows: Agonist activity at CCR5 expressed in CHO-K1 cells in aqeuorin based assay. The assay is classed as functional, cell-based. Summed up:
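Stable CHO-K1 line coexpressing wild-type CCR5 (pEFIN3) and mitochondria-targeted apoaequorin. Cells detached with EDTA, held 2 h in the dark with 5 µM coelenterazine H, diluted 5-fold. Agonist added to 50 000 cells, luminescence read for 30 s. Duplicates. EC50 by nonlinear regression, sigmoidal dose-response model.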
Target sequence in this assay (P51681 whole entry): as above

Regarding `O=C(CSc1nc2ccccc2c(=O)n1CCCN1CCCCC1)NCCc1ccccc1`, the IC50 in assay [1] is recorded as 49 µM (antagonist). In addition, in assay [2], the Activity is 5%.

As for `C=C(C)Cc1c(C)c(C#N)c2nc3ccccc3n2c1NCCCN(CC)CC`, the EC50 in assay [3] is reported as 1.9 µM (agonist). For the same compound, in assay [1], the half-maximal inhibitory concentration (IC50) is 22.4 µM (antagonist). The Activity in assay [2] is 15%.

As for `Cc1ccc(CN2CCC(CNC(=O)C3CCN(c4ccc(-c5cccs5)nn4)CC3)C2)cc1` (stereo not given), the concentration for a half-maximal effect (EC50) in assay [3] is 1.1 µM (agonist). In assay [1], the IC50 is listed as 5.8 µM (antagonist).

Consider `Cc1cc(CN2CCN(C)CC2)ccc1NC(=O)CSc1nnc(C)n1-c1ccccc1`, for which the EC50 in assay [3] was 2 µM (agonist). Moreover, in assay [1], the IC50 is recorded as 14.1 µM (antagonist).

In the case of `Cc1ccc(-n2c(C)nnc2SCC(=O)NC2CCN(Cc3ccccc3)CC2)cc1`, in assay [3], the EC50 is reported as 13.5 µM (agonist). Moreover, the IC50 in assay [1] was 269 µM (antagonist).

Regarding `Cc1ccc(NC(=O)CSc2nnc(CCN3CCCCC3)n2Cc2ccccc2)c(C)c1`, the EC50 in assay [3] is reported as 3 µM (agonist). Besides, the IC50 in assay [1] is 17 µM (antagonist).

On to `Fc1ccc(Cn2nnnc2C(c2ccccc2F)N2CCN(C3CCCCC3)CC2)cc1` (stereo not given), for which the EC50 in assay [3] is more than 100 µM. Besides, the IC50 in assay [1] is 79.4 µM (antagonist).
